Source: PubChem BioAssay
A selection: hits, their analogues and other compounds. The true share with any hit is near 2.1%.
Runt-SMMHC FRET = blocks binding of human RUNX1 Runt domain to CBFb-SMMHC; Q01196+Q13951; Cerulean-Runt/Venus-CBFb-SMMHC FRET ratio 530/480, 1 h; inhibition, % at 20 µM; 220,000 compounds, 0.74% hits;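 active = mean inhibition across duplicate retests at 20 µM reaching about 50%, limit read from the data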;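 also: 0% = DMSO wells and 100% = wells with excess untagged CBFb-SMMHC; inhibitors lower the FRET ratio by blocking Runt binding to CBFb-SMMHC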
Hck Nef HTS = human Hck-Nef kinase inhibition | AID 463187 | inhibition, % at 20 µM | 220,000 compounds, 0.68% hits | Recombinant Hck-YEEI plus Nef, Z-Lyte FRET kinase assay;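 active = Hck-Nef kinase inhibition above about 50%, limit read from the data; inactive = inhibition below that limit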;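 also: 0% = DMSO with Hck plus Nef and 100% = Hck alone without Nef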
p97 ATPase inh = human p97 ATPase inhibition. P55072. recombinant p97 ATPase, Kinase-Glo ATP luminescence, 3 h. inhibition, % at 8 µM. 220,000 compounds, 0.42% hits; in the data active = inhibition above about 15%;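 also: 0% = DMSO vehicle and 100% = wells lacking enzyme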
RanGTP-Impb inh = disruptors of Ran-importin-beta complex formation – biochemical, FRET, CFP-Ran, YFP-importin-beta, homogeneous, primary screen. cell-free CFP-Ran/YFP-importin-beta FRET ratio. AID 2216. inhibition, % (concentration not given with the values). 300,000 compounds, 1.1% hits;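 active = more than half of the replicate wells show a fall in the fluorescence ratio signal beyond about 16%, limit read from the data, passing the limit was not always enough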;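 also: 0% = DMSO wells and 100% = Ran loaded with GDP instead of GTP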
Runt-CBFb FRET = blocks binding of human RUNX1 Runt domain to CBFb | Q01196+Q13951 | Cerulean-Runt/Venus-CBFb FRET ratio 530/480, 1 h | inhibition, % at 20 µM | 220,000 compounds, 0.46% hits | AID 1496;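 active = inhibition over about 50% at 20 µM in the single-dose screen, limit read from the data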;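 also: 0% = DMSO wells and 100% = excess unlabeled CBFb competitor control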
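test system = Cerulean-tagged RUNX1 Runt domain (FRET donor) fusion protein | reagent = Venus-CBFb binding partner, 100 nM | incubation = protein complex preformed 1 h, compound exposure 1 h, room temperature, dark | detection = FRET fluorescence | read-out basis = loss of energy transfer signal | controls = 5 µM unlabeled CBFb as full-inhibition high control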
Tb hexokinase = T. brucei hexokinase 1 inhibition; 220,000 compounds, 0.11% hits; recombinant TbHK1, G6PDH-coupled NADH A340; inhibition, % at 10 µM; AID 1430;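 active = inhibition of 50% or more in the single-dose primary screen; inactive = inhibition below 50%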
Hck Nef conf = Hck-Nef kinase inhibition, confirmation. shares compounds with Hck Nef HTS. Recombinant Hck-YEEI:Nef, Z-Lyte FRET kinase assay. calls only at 10 µM. 1,300 compounds, 28% hits;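 active = average inhibition of at least 50%, with Z-scores no higher than 3 in both the phospho-tyrosine peptide and fluorescence counterscreens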
An asterisk follows results filed as active.

Results for Cc1cc(C)c2nc(N3C(=O)C(O)=C(C(=O)c4ccco4)C3c3ccco3)sc2c1 (configuration not stated) ?
RanGTP-Impb inh: -1.3

How did NS(=O)(=O)c1ccc(N/N=C/c2ccc(O)cc2O)c([N+](=O)[O-])c1 do in these assays?
Runt-SMMHC FRET: 0.2; Hck Nef HTS: 92.5*; p97 ATPase inh: 4.2; RanGTP-Impb inh: inconclusive; Runt-CBFb FRET: -0.6; Tb hexokinase: -14.2; Hck Nef conf: active

Results for CN=c1scc(-c2ccccc2F)n1/N=C/c1ccc(O)c(O)c1O ?
Runt-SMMHC FRET: 17.5; Hck Nef HTS: 122.0*; p97 ATPase inh: -3.7; RanGTP-Impb inh: 2.4; Runt-CBFb FRET: 44.1; Tb hexokinase: 7.8; Hck Nef conf: inactive

Results for O=C1/C(=C/N(C(=O)c2ccco2)c2ccc(Br)cc2)Sc2ccccc21 ?
Runt-SMMHC FRET: 66.6; Hck Nef HTS: 1.7; p97 ATPase inh: -5.2; RanGTP-Impb inh: 25.0*; Runt-CBFb FRET: 19.9; Tb hexokinase: 4.3

How did CCCCN(CCCC)CCCN1CC(=O)N2[C@@H](Cc3c([nH]c4ccccc34)C2(C)C)C1=O do in these assays?
RanGTP-Impb inh: -1.9

What do the screens show for `CC[C@H](CO)Nc1nc(Nc2cccc(Cl)c2)c2ncn(C(C)C)c2n1`?
Runt-SMMHC FRET: -1.5; Hck Nef HTS: 110.0*; RanGTP-Impb inh: -1.1; Runt-CBFb FRET: 1.7; Tb hexokinase: -17.0; Hck Nef conf: active

How did O=C(NC1CC2CCCC(C1)N2C(=S)NCCc1ccccc1)C1CC1 (configuration not stated) do in these assays?
Runt-SMMHC FRET: 0.0; Hck Nef HTS: 16.8; p97 ATPase inh: 4.2; RanGTP-Impb inh: -0.7; Runt-CBFb FRET: -2.3; Tb hexokinase: -0.5

Results for CC(C)N1CC(O)=C(c2nc3ccccc3[nH]2)C1=N ?
Runt-SMMHC FRET: -2.8; Hck Nef HTS: 56.1*; p97 ATPase inh: 3.2; RanGTP-Impb inh: 0.3; Runt-CBFb FRET: 0.1; Tb hexokinase: 3.1; Hck Nef conf: active

How did COc1cccc(=O)c2c(C)n(CC(=O)c3ccccc3)c(C)c12 do in these assays?
Runt-SMMHC FRET: -34.8; Hck Nef HTS: 52.8*; p97 ATPase inh: 8.4; RanGTP-Impb inh: 0.7; Runt-CBFb FRET: -4.2; Tb hexokinase: -5.9; Hck Nef conf: inactive

Results for N#CCC(=O)Nc1ccc(C(=O)NCCc2c[nH]c3ccccc23)cc1 ?
RanGTP-Impb inh: 0.5

Results for Cc1cc(-c2cccs2)c(C#N)c(=S)[nH]1 ?
Runt-SMMHC FRET: 36.7; Hck Nef HTS: -48.3; p97 ATPase inh: 2.1; RanGTP-Impb inh: 4.9; Runt-CBFb FRET: 13.0; Tb hexokinase: -6.3

What do the screens show for `Cc1[nH]c2ccccc2c1C(=O)CSc1nc2ncc(Cl)cc2[nH]1`?
Runt-SMMHC FRET: -9.9; Hck Nef HTS: 72.3*; p97 ATPase inh: 6.8; RanGTP-Impb inh: -3.8; Runt-CBFb FRET: -2.6; Tb hexokinase: 6.0; Hck Nef conf: active

Results for O=C(CSc1nc2ncc(Cl)cc2[nH]1)Nc1ccccc1-c1ccccc1 ?
RanGTP-Impb inh: 5.7

How did COc1ccc(N(C=O)C(C(=O)Nc2c(C)cccc2C)c2ccccc2)cc1 (configuration not stated) do in these assays?
RanGTP-Impb inh: 2.2

What do the screens show for `CCCNC(=O)COC(=O)c1cc2c(=O)n3ccccc3nc2s1`?
Runt-SMMHC FRET: 120.8*; Hck Nef HTS: 51.2*; p97 ATPase inh: 9.4; RanGTP-Impb inh: 6.2; Runt-CBFb FRET: 83.1*; Tb hexokinase: -13.4; Hck Nef conf: inactive

How did CCOC(=O)Cc1c(C)c2c(O)cc(O)cc2oc1=O do in these assays?
Runt-SMMHC FRET: 67.6*; Hck Nef HTS: 50.0*; p97 ATPase inh: 2.4; RanGTP-Impb inh: 8.5; Runt-CBFb FRET: 39.6; Tb hexokinase: -16.3; Hck Nef conf: inactive

What do the screens show for `COc1ccccc1C(=O)NC(CCSC)C(=O)OC(C)C(=O)NC1CC1` (configuration not stated)?
RanGTP-Impb inh: 3.1
